Data set [1] can be described thus: AUC (0 to last) in ICR mouse at 10 mg/kg, po administered via gavage by UV-UPLC analysis. The class given is ADME, organism-based. The arrangement: dose 10 mg/kg, time 0 - last, route oral. Particulars: in vivo.
Data set [2] is described as follows: AUC (0 to infinity) in ICR mouse at 10 mg/kg, iv by UV-UPLC analysis. The arrangement: dose 10 mg/kg, time infinity, route intravenous. The settings on record: in vivo. The class given is ADME, organism-based. Summed up:
(§1)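 Female ICR mice, 6–8 weeks old, 20–25 g. Each received 50 μL by tail-vein injection (5 or 10 mg/kg) of a filter-sterilized 2 or 4 mg/mL solution in 20% DMSO/10% Tween-80/70% water. Terminal blood was collected and plasma harvested by centrifugation. Plasma was precipitated with acetonitrile containing internal standard, and the supernatant was analyzed by C18 UPLC with UV detection at 285 nm.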

In data set [3] the target is T1, MecA (Staphylococcus aureus) (UniProt Q7DHH4).
T1 sequence (whole entry): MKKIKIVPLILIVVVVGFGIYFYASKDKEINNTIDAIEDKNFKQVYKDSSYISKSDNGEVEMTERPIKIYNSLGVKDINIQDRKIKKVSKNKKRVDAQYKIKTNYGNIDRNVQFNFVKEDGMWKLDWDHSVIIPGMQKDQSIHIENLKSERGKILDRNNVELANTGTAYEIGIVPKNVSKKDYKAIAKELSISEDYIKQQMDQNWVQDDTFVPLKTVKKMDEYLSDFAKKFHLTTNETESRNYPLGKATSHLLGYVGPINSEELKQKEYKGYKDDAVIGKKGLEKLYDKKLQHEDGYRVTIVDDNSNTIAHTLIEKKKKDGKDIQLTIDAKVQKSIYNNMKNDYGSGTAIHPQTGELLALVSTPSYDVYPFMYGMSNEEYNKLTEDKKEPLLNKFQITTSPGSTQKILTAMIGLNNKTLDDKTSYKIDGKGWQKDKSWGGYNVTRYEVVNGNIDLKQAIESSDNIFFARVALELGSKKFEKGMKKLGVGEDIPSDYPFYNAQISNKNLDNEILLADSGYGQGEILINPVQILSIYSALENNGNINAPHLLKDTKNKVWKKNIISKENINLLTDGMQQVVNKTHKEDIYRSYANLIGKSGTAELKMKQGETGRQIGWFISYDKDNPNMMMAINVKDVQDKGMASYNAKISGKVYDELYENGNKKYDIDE
Nature of the data set: Binding affinity to PBP2a in clindamycin/erythromycin/spectinomycin-resistant mec-positive Staphylococcus aureus NRS70 assessed potentiation of piperacillin and tazobactam-induced bactericidal activity by measuring log reduction in bacterial count at 0.5 times MIC measured after 24 hrs by time-kill assay.

The nature of data set [4]: AUC (0 to last) in ICR mouse at 10 mg/kg, iv by UV-UPLC analysis. The class given is ADME, organism-based. Also noted: dose 10 mg/kg, time 0 - last, route intravenous. The settings on record: in vivo. A digest of the protocol:
as §1

Data set [5] can be described thus: Protein binding in human plasma at 10 uM measured after 6 hrs UV-UPLC based rapid equilibrium dialysis method. It is filed as ADME, cell-free. A digest of the protocol: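 Rapid equilibrium dialysis: human plasma was cleared by centrifugation and spiked from a 1 mM DMSO stock to a final 10 μM, against 0.1 M PBS pH 7.4. Dialysis ran 6 h at 37 °C with orbital shaking. Buffer (free) and plasma (total) aliquots were mixed with internal standard in acetonitrile and measured by UPLC-UV at 285 nm. B% = (Cp−Cf)/Cp×100.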
For orientation: In equilibrium dialysis free small molecules cross a membrane that holds back macromolecules.

The subject of data set [6] is Staphylococcus aureus. Nature of the data set: Bacteriostatic activity against clindamycin/erythromycin/spectinomycin-resistant mec-positive Staphylococcus aureus NRS70 assessed as log reduction in bacterial count at 0.5 to 16 times MIC by time-kill assay. It is filed as functional.

The source of these data is ChEMBL document CHEMBL4342526, “Exploration of the Structural Space in 4(3H)-Quinazolinone Antibacterials” (J Med Chem, 2020).

SMILES strings stand for the structures.

The AUC(0-inf) is total exposure, with the tail of the curve extrapolated. A lower AUC(0-inf) goes with less exposure.

In the case of `N#Cc1ccc(/C=C/c2nc3ccccc3c(=O)n2-c2cc(C(=O)O)ccc2F)cc1`, the figures for the AUClast in data set [1] and in data set [4] were 840 µg·min/mL and 1290 µg·min/mL, respectively. Also, in data set [2], the AUC(0-inf) was 22000 ng·h/mL. In addition, the log(activity) in data set [3] is more than 3; in data set [6] it was less than 3. This compound had a PPB in data set [5] of 95.4%.
